Laboratory results reported in article PMC8343189 (Acta Pharmaceutica Sinica. B, 2020).

Key:
ANO1 [1] = biological target: T1, ANO1 (Homo sapiens, UniProt Q5XXA6, DEL476-501); assay: ANO1 whole-cell patch clamp in ANO1-overexpressing FRT cells; type: cell-based; conditions: 30 μmol/L, ANO1 activated by 1 μmol/L intracellular Ca^2+
T1 sequence (Q5XXA6 with tags, fused parts or gaps isoform Q5XXA6-5 DEL539-564): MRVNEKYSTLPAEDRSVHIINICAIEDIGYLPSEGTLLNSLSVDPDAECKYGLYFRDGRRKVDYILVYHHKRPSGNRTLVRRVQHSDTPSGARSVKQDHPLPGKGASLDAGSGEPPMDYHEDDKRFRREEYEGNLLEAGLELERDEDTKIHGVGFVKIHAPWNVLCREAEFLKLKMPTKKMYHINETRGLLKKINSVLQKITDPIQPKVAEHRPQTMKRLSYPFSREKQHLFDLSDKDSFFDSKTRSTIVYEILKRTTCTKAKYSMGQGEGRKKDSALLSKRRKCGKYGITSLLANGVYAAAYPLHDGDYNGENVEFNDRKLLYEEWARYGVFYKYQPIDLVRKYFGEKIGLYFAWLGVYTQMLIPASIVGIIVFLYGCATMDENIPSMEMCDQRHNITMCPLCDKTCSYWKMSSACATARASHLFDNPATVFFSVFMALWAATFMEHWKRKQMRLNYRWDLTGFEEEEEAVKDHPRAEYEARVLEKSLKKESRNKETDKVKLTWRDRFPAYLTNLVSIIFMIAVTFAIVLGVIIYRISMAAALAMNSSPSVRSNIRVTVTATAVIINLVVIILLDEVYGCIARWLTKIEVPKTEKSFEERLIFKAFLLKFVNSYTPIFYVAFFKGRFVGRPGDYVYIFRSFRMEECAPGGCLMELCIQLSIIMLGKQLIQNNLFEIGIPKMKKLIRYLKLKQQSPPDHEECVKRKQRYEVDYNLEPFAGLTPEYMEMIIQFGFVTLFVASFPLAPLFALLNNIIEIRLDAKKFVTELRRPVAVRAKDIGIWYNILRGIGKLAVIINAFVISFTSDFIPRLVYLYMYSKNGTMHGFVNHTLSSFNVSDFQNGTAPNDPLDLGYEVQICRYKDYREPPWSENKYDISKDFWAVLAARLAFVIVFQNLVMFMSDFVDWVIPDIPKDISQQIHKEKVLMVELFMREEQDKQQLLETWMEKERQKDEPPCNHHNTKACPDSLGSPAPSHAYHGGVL

ANO1 [2] = biological target: T1, ANO1; assay: YFP fluorescence quenching assay in ANO1-overexpressing FRT cell line; type: cell-based
[3] = tested on: intracellular Ca^2+ concentration; assay: Intracellular Ca^2+ fluorescence; type: cell-based; conditions: 30 μmol/L compound, 200 μmol/L ATP, Cal520, control 2.3 folds
ANO2 = biological target: T2, ANO2 (Homo sapiens, UniProt Q9NQ90); assay: ANO2 whole-cell patch clamp in HEK293 cells transiently expressing ANO2; type: cell-based; conditions: 30 μmol/L
T2 sequence (Q9NQ90 1-998): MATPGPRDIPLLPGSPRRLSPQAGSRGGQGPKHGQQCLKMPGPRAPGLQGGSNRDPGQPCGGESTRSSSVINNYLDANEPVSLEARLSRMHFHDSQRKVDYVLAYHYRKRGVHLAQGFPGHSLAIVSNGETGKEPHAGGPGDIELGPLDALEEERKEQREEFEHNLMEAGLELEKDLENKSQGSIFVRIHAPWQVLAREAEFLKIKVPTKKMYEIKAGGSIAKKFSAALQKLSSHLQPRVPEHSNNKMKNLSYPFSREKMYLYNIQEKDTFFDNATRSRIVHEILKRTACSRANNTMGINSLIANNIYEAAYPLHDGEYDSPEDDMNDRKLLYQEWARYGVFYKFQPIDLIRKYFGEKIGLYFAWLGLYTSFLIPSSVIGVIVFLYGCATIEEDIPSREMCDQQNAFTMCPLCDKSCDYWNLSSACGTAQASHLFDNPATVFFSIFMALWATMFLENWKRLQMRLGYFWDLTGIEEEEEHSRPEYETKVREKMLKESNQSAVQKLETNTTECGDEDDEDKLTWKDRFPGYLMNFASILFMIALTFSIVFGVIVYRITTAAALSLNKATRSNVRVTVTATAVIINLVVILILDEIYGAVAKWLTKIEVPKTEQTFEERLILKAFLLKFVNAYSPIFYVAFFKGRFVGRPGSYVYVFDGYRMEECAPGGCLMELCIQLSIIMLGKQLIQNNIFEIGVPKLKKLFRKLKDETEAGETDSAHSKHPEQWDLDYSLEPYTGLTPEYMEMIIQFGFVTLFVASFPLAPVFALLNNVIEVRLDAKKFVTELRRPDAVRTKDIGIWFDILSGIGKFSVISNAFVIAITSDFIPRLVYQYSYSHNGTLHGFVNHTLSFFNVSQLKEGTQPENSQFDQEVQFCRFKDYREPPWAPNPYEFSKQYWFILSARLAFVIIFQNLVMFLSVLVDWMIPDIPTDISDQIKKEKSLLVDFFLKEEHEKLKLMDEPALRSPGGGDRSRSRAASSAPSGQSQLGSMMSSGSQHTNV
In short: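 HEK293 cells transiently transfected with the ANO2 gene; whole-cell patch clamp at room temperature, pipette solution at pCa2+ 6.0. Cells held at −40 mV, stepped from […] in +20 mV increments for 500 ms, then repolarized to −80 mV for 250 ms, every 15 s. Currents recorded before and after 30 μmol/L test compound; an ANO1-selective inhibitor and a pan-inhibitor served as controls.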

[4] = Stability under different pH conditions; type: physicochemical; conditions: 37 °C, 100 μmol/L, mean ± SD, n = 3
In short: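 Test compound diluted to 100 μmol/L in phosphate buffers at pH 1.0, 4.0, 6.8, 7.4 and 9.0 and held in a 37 °C water bath. HPLC−UV peak area measured at 0, 2 and 5 h; residual expressed relative to the 0 h peak area.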

MDCK cells permeability = type: in vitro ADME, canine; conditions: dog, MDCK
In short: (§1)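 Transwell with a resistance-stable MDCK monolayer; compound added to the upper chamber, HBSS in the lower chamber. Incubated 120 min at 37 °C, 5% CO2. Lower-chamber concentration measured by LC−MS. Papp derived from amount transported per time, membrane area and initial upper-chamber concentration. Mean ± SD, n = 3.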

MDCK cells = MDCK cells permeability; type: in vitro ADME, canine; conditions: oral bioavailability prediction from MDCK permeability
In short: as §1

CHO cells = assay: SRB proliferative cytotoxicity in CHO cells; type: cell-based, Chinese Hamster; conditions: 1 and 3 μmol/L, 72 h
In short: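 CHO cells in DMEM with 10% FBS, seeded overnight, then exposed to test compound or DMSO vehicle for 72 h. Cells fixed with 10% TCA for 1 h at 4 °C and stained with 0.4% SRB in 1% acetic acid for 15 min in the dark. Washed with acetic acid, dye dissolved in 10 mmol/L Tris-base, absorbance read at 540 nm. n = 3, mean ± SEM, t-test vs DMSO control.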

C57BL/6 male mice = assay: Acute toxicity in mice, i.g.; type: in vivo
In short: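 Male C57BL/6 mice, 6–8 weeks, 18–22 g, 7 per group, received a single intragastric dose of 1000 mg/kg. Vehicle was 5% DMSO + 10% […] + 85% saline (v/v), adjusted to pH 8.0 with NaOH. Survival was monitored daily for 3 days.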

SD rats [5] = assay: Formalin test on rat; type: in vivo
In short: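 30 min later, 50 μL 5% formalin injected into the left paw; controls received saline. Foot lifts counted over phase 1 (0–10 min) and phase 2 (10–60 min). Mean ± SD; ANOVA vs vehicle.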

SD rats [6] = assay: Chronic constriction injury model; type: in vivo; conditions: 40 mg/kg i.g., rat CCI, Electronic Von Frey, vehicle 11.5

SMILES: O=C(O)c1c(-c2ccc(Cl)cc2)csc1NC(=O)c1cccc2ccccc12 [Compound 42, 2-(1-Naphthamido)-4-(4-chlorophenyl) thiophene-3-carboxylic acid]
- CaCC current (ANO1 [1]): significantly suppressed the CaCC current
- IC50 (ANO1 [2]): 790 nM
- maximum relative fluorescence units (RFU) vs initial value (Ca^2+ influx) [3]: 1.9 folds
- effect on ANO2 induced CaCC current (ANO2; HEK293 cells expressing ANO2): little effect
- ANO1/ANO2 selectivity (ANO2; compared with Ani9 and CaCCinh-A01): slightly weaker than that of Ani9 but much higher than that of CaCCinh-A01
- 5 h residual compound under different pH (%) pH 1.0 ([4]; pH 1.0, 5 h): 99.0 ± 4.6%
- 5 h residual compound under different pH (%) pH 4.0 ([4]; pH 4.0, 5 h): 99.4 ± 4.4%
- 5 h residual compound under different pH (%) pH 6.8 ([4]; pH 6.8, 5 h): 99.2 ± 4.9%
- 5 h residual compound under different pH (%) pH 7.4 ([4]; pH 7.4, 5 h): 99.4 ± 3.5%
- 5 h residual compound under different pH (%) pH 9.0 ([4]; pH 9.0, 5 h): 99.5 ± 0.9%
- Papp at 120 min (MDCK cells permeability): 13.8 ×10⁻⁶ cm/s
- F prediction (%) (MDCK cells): >70%
- effect on CHO cell proliferation (CHO cells): weak effect
- survival and acute toxic response (C57BL/6 male mice; 1000 mg/kg i.g., 72 h, C57BL/6 male mice): All mice survived and no intense acute toxic response
- safe dose (C57BL/6 male mice; i.g. administration, mice): ≤ 1000 mg/kg
- analgesic effect in phase 2 compared with vehicle (SD rats [5]; 80 mg/kg i.g., phase 2): significant analgesic effect
- number of foot lifts, phase 2 (SD rats [5]; 80 mg/kg i.g., phase 2, vehicle 121 foot lifts): 70 foot lifts
- effect on number of foot lifts, phase 1 (SD rats [5]; i.g., compared with the vehicle group, phase 1): not phase 1
- PTI, pain threshold rate change (%) of 1 h compared to 0 h (SD rats [6]): 45.2%
